# RAD52 anneal inh: RAD52 DNA annealing inhibitors, primary screen, biochemical, FRET, single point, set 2. hit rate 0.46% among 360,000. inhibition, % at 18.7 µM. recombinant RAD52 DNA annealing, FRET fluorescence;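 active = every replicate showing at least 50% inhibition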
# FN deposition inh: inhibitors of fibronectin matrix deposition, primary screen, AH1F cells, Alexa488-fibronectin fluorescence, plate reader | inhibition, % at 12.6 µM | AH1F fibroblasts, overnight | AID 743247, 2014 | hit rate 0.086% among 350,000;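 active = mean inhibition across replicates of 30% or more, regardless of how many single replicates reach that level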;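 note: positive control wells lacked labelled fibronectin entirely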
#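 Test system: AH1F fibroblast monolayer depositing Alexa488-labelled fibronectin into matrix. Input: 10000 cells per well. Technique: fluorescence, ex 485 nm, em 525 nm. Buffer or medium: DMEM plus 2% serum, read in PBS. Timing: 1 h cell adhesion before compound, then overnight fibronectin incubation. Compound: single dose, pinned. Read-out basis: inhibition from reduced deposited-fibronectin fluorescence.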
# PAX8 inh HTS: inhibitors of PAX8-driven TPO luciferase reporter, primary screen, RMG-I cells, single concentration; SteadyGlo, 24 h; inhibition, % at 12.6 µM; hit rate 1.2% among 360,000; AID 652154, 2013;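 active = mean replicate inhibition at least 60% with every replicate also reaching 60%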;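 note: luciferase light reporting Pax8 driven TPO promoter activity; plate controls were median of neutral control wells for no effect and mitoxantrone controls for full effect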
# RAD54 branch: inhibitors of human RAD54 branch migration, primary screen, biochemical, fluorescence, single point | RAD54 Holliday junction branch migration, FAM/BHQ fluorescence | hit rate 0.14% among 360,000 | inhibition, % at 10.4 µM;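 active = mean normalized replicate activity at least 40 and at least half of replicates scoring 40 or more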;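 note: 0% = median of neutral control wells and 100% = median of positive control wells; inhibitors cause a drop in the FAM fluorescence signal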
# Target sequence (Q92698 whole entry, looked up): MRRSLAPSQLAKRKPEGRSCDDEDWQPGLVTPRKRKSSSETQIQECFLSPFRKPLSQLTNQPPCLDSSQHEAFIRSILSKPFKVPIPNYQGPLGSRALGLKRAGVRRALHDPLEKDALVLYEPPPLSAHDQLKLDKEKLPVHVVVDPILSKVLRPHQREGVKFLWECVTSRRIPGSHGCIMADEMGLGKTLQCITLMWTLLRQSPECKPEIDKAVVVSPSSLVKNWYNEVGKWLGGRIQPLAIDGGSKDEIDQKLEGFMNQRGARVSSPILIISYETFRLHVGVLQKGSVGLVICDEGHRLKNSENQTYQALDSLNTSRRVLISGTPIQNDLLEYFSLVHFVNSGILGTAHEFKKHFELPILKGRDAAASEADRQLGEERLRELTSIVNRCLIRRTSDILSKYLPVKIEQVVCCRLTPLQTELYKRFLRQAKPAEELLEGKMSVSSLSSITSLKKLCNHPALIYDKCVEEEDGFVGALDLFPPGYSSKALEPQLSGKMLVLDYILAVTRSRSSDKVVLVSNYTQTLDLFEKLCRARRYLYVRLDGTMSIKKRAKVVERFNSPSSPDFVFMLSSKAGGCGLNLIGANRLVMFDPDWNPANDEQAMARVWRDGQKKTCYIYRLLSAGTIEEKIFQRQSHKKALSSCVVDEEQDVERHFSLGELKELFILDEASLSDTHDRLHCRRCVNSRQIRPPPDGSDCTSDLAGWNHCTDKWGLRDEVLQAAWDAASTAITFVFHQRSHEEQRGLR
# An asterisk follows results filed as active; · = not tested or not shown. This is a sample that favours compounds with a hit; in the whole collection about 1.3% have one here.
SMILES,RAD52 anneal inh,FN deposition inh,PAX8 inh HTS,RAD54 branch
COc1cc(-c2cnc3c(NC=O)cc(-c4ccccc4Cl)cn23)cc(OC)c1OC,-10,-22,76*,-4
C[C@@H]1CCCCO[C@@H](CN(C)S(=O)(=O)c2cccs2)[C@H](C)CN([C@H](C)CO)C(=O)c2cc(NC(=O)Nc3ccc(C(F)(F)F)cc3)ccc2O1,-1,·,80*,-6
COc1ccc(C2NC(=S)NC3=C2CCCC3=C2SCCS2)cc1 (centres undefined),-12,6,102*,-6
CC=Cc1ccc2n(c1=O)C[C@@H]1[C@@H](CO)[C@H](C(=O)N(C)C)[C@H]2N1C(=O)c1ccc(F)cc1 (mixture of isomers),-6,·,-15,8
CN(C)c1ccc(C=c2c3ccccc3n3c2cc(-c2ccc(Cl)cc2)[n+]3C)cc1,11,-13,78*,·
C[C@H](CO)N1C[C@H](C)[C@@H](CN(C)C(=O)Nc2ccc(-c3cccs3)cc2)OCc2cnnn2CCCC1=O,-3,-10,58,4
CCCCCCCCNc1ncnc2ccccc12,·,·,·,0
CCc1ccc(NC(=S)Nc2cc(C(=O)O)ccc2N2CC3CC(C2)c2cccc(=O)n2C3)cc1 (centres undefined),3,-1,-27,·
COc1ccccc1NC(=O)N1CCCCN2[C@@H](CO)[C@H](c3ccc(-c4ccccc4)cc3)[C@@H]2C1,67*,·,-20,0
COc1ccccc1C1CC(c2ccco2)=NN1c1ccccc1 (centres undefined),-17,4,80*,·
CCCCCC(=O)NNC(=S)NC(=O)c1ccc([N+](=O)[O-])cc1,-4,·,-2,-6
Cc1cccc(OCc2nc(-c3cccnc3)no2)c1,-14,-3,92*,-3
Cc1ccccc1S(=O)(=O)N1C[C@@H](O)COC[C@H]2O[C@H](CC(=O)NCCc3ccccc3)CC[C@@H]21,72*,-6,29,-23
O=C(Nc1ccc(Br)cc1F)c1ccc2c(c1)N(Cc1ccccc1)C(=O)CS2=O (centres undefined),-23,-1,35,3
CCOC(=O)c1ccc(N2C(=O)CC(C(=O)OC)=C2C)cc1,·,4,3,-17
CCOC(=O)C1=C(c2ccccc2)NC(=O)NC1c1ccc(O)c(Cl)c1 (centres undefined),-7,48*,70*,7
O=C(C[C@H]1C[C@H]2c3cc(NC(=O)c4ccc5c(c4)OCO5)ccc3O[C@H]2[C@@H](CO)O1)NCc1ccc(Oc2ccccc2)cc1,-1,25,-20,7
COc1ccc(/C=C/C(=O)c2cc(F)ccc2OC(=O)c2ccc(OC)c(OC)c2)cc1OC,-27,8,3,7
C[C@H]1CN([C@@H](C)CO)S(=O)(=O)c2ccc(C#Cc3ccccc3F)cc2O[C@@H]1CN(C)C(=O)Cc1ccccc1,12,·,59,-5
CCOC(=O)N1CCN(c2c(N3CCN(c4cccc(C)c4C)CC3)c(=O)c2=O)CC1,-3,1,2,0
CCN1CCN(C(c2ccccc2)c2nnnn2Cc2ccccc2)CC1 (centres undefined),·,33*,·,-7
Cc1cccc(Nc2nc3c(s2)CCCC3)c1,·,-4,-216,9
OC(c1cc(-c2ccc(C(F)(F)F)cc2)nc(C(F)(F)F)c1)C1CCCCN1 (centres undefined),-1,7,88*,5
O=C(N/N=C/c1sc(N2CCOCC2)nc1-c1ccccc1)c1ccc(O)cc1,-22,15,-11,·
C[C@H](CO)N1C[C@H](C)[C@@H](CN(C)Cc2cccc(F)c2)Oc2ncc(C#CCc3ccccc3)cc2C1=O,15,-4,·,4
SMILES,RAD52 anneal inh,FN deposition inh,PAX8 inh HTS,RAD54 branch
Cc1ccc(CNC(=O)C(=O)NCCC2CCCCN2S(=O)(=O)c2ccc(C)cc2)cc1 (centres undefined),-1,4,17,-4
CCCCCC1CC(CC(=O)Nc2nncs2)C(=O)O1 (centres undefined),·,·,-8,-8
Cc1ccc(NC(=O)c2cc(S(=O)(=O)NCC3CCCO3)ccc2F)cc1 (centres undefined),3,4,0,3
COc1ccc(NC(=O)Nc2ccc3c(c2)CC(=O)N([C@H](C)CO)C[C@H](C)[C@H](CN(C)Cc2ccc(Cl)c(Cl)c2)O3)cc1,·,·,-9,5
Cn1nnnc1Sc1ncnc2scc(-c3ccc(C(F)(F)F)cc3)c12,-6,19,77*,-1
CCOC(=O)C1=C(CN2CCSCC2)NC(=O)NC1c1cc(C)ccc1C (centres undefined),·,·,·,-8
COC(=O)C1=C(C)N(Cc2cccc(C(F)(F)F)c2)C(=NCc2ccc(C(F)(F)F)cc2)NC1c1cccc(F)c1 (centres undefined),-24,-2,74*,·
C[C@@H]1CN([C@H](C)CO)C(=O)c2cc(NC(=O)CCC(F)(F)F)ccc2O[C@@H](C)CCCCO[C@@H]1CN(C)Cc1ccc(Cl)c(Cl)c1,-24,·,81*,-4
NC(=O)c1ccccc1NCC(=O)c1ccc(Cl)cc1,-12,5,-4,5
Cc1ccccc1-c1ccc([C@@H]2[C@H](CO)N3CCCCN(C(=O)NC4CCCC4)C[C@@H]23)cc1,15,·,2,18
CN(C)C(=O)c1cccc(-c2cc(NC=O)c3ncc(-c4ccc(F)cc4)n3c2)c1,-17,2,24,-11
C[C@@H]1CN([C@@H](C)CO)C(=O)Cc2cc(NS(=O)(=O)c3ccc(F)cc3)ccc2O[C@H]1CN(C)Cc1ccc(Cl)c(Cl)c1,·,·,93*,·
Cc1ccc(S(=O)(=O)c2ccc([N+](=O)[O-])o2)cc1,0,49*,127*,·
O=C(NC1CCCCC1)C(c1cccs1)N(CCCN1CCOCC1)C(=O)c1ccc(-c2ccccc2)[nH]1 (centres undefined),-17,6,-10,·
COc1ccc(-c2csc(NC(=O)c3ccccc3NS(=O)(=O)c3ccc(F)c(F)c3)n2)cc1,-2,17,97*,3
COc1ccc([Si](C)(C)[C@@H]2[C@@H](CCO)O[C@]3(C(=O)N(Cc4ccc(N5CCOC5=O)cc4)c4ccccc43)[C@H]2C)cc1,-4,·,97*,2
CCCCn1nc(C(=O)N(CC(C)C)c2c(N)n(CCCC)c(=O)[nH]c2=O)c2ccccc2c1=O,-5,-11,-2,3
c1ccc2[nH]c(SCc3cn4cccnc4n3)nc2c1,·,31*,-7,·
Cc1cccc(-c2ccc3ncnc(NCc4cccs4)c3c2)c1,-27,7,65*,-5
COc1ccccc1NC(=O)N1CCCCN2[C@H](CO)[C@H](c3ccc(-c4ccccc4)cc3)[C@H]2C1,52*,·,44,-6
COc1ccccc1NS(=O)(=O)c1cccc(C(=O)N/N=C/c2ccc([N+](=O)[O-])o2)c1,-16,2,93*,8
Cc1ccc(S(=O)(=O)Nc2ccc3c(c2)C(=O)N([C@H](C)CO)C[C@H](C)[C@@H](CN(C)S(=O)(=O)c2cccs2)OCCCC[C@@H](C)O3)cc1,14,·,-12,4
FC(F)(F)c1nc2ccccc2n2c(-c3ccc(Cl)cc3Cl)nnc12,·,·,·,7
